ChEMBL document CHEMBL1629534, “Acetic acid derivatives of 3,4-dihydro-2H-1,2,4-benzothiadiazine 1,1-dioxide as a novel class of potent aldose reductase inhibitors” (J Med Chem, 2010)

Assays:
[1] = molecular target: Aldo-keto reductase family 1 member A1 (Rattus norvegicus, UniProt P51635); test: Inhibition of Wistar rat kidney ALR1 by spectrophotometry
How it was run: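 ALR1 enzyme extract in 0.1 M sodium phosphate pH 7.2 with NADPH (0.25 mL of 0.12 mM) and compound diluted from DMSO, preincubated 10 min at 37 °C. Started with sodium D-glucuronate (0.25 mL of 20 mM, 1 mL total). Fall in A340 followed for 4 min, corrected for substrate-free rate. Screened at 10^-4 M. IC50 from at least four concentrations, 10^-4 to 10^-8 M, in triplicate.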

[2] = molecular target: Aldo-keto reductase family 1 member B1 (Rattus norvegicus, UniProt P07943); test: Inhibition of Wistar rat lenses ALR2 by spectrophotometry; type: tissue-based, Lens of camera-type eye
How it was run: (§1)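 ALR2 enzyme extract in 0.1 M sodium phosphate pH 6.2 with NADPH (0.25 mL of 0.10 mM) and compound diluted from DMSO, preincubated 10 min at 32 °C. Started with D,L-glyceraldehyde (0.25 mL of 10 mM, 1 mL total). Fall in A340 followed for 4 min, corrected for substrate-free rate. Screened at 10^-4 M. IC50 from at least four concentrations giving 20-80% inhibition, in triplicate, with 95% CL.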

Rattus norvegicus [3] = test: Inhibition of ALR2 in 5-day STZ-induced diabetic Wistar rat model assessed as normalization of elevated sorbitol levels in sciatic nerves at 100 mg/kg/day, po for 5 days; type: functional, Sciatic nerve; set-up: scale not given: the % may be the effect or the level left
How it was run: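 STZ-diabetic male Wistar rats (ip 55 mg/kg) got compound po in 0.5% CMC-Na for 5 days. Sciatic nerve taken 6 h after last dose, boiled, homogenized in 6% perchloric acid and neutralized. Sorbitol read enzymatically with sorbitol dehydrogenase/NAD+ at pH 9.4, 60 min 37 °C, fluorescence ex 365/em 430 nm. Inhibition = (S-T)/(S-N)×100 against diabetic and nondiabetic controls.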

Rattus norvegicus [4] = test: Inhibition of ALR2 in 5-day STZ-induced diabetic Wistar rat model assessed as blood glucose levels at 100 mg/kg/day, po for 5 days (reference value: 22.2 +/- 2.62 mmol/L); type: functional
[5] = test system: Aldehyde reductase, AKR1A1 (Rattus norvegicus); test: Inhibition of Wistar rat kidney ALR1 at 0.1 mM by spectrophotometry
[6] = molecular target: Aldo-keto reductase family 1 member B1 (Rattus norvegicus) (UniProt P07943); test: Inhibition of Wistar rat lenses ALR2 at 0.1 mM by spectrophotometry; type: tissue-based; conditions: Lens of camera-type eye; how it was run: as §1

Sequence of Aldo-keto reductase family 1 member A1 (P51635 whole entry, looked up): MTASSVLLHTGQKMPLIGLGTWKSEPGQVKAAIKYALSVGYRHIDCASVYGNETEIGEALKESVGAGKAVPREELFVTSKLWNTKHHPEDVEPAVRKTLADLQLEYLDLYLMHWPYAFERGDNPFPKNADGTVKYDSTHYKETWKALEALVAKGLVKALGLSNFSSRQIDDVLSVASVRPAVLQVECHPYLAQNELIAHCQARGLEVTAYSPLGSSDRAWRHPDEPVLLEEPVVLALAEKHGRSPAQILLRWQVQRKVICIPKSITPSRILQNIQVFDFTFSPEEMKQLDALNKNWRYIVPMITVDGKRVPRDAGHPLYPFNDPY

IC50 [1] [µM]	IC50 [2] [µM]	inhibition [5] [%]	inhibition [6] [%]	Structure (SMILES)	Activity (Rattus norvegicus [3]) [%]	Activity (Rattus norvegicus [4]) [mmol/L]
58.9	0.041	–	–	O=C(O)CN1CN(Cc2ccc(Br)cc2F)S(=O)(=O)c2cc(Cl)ccc21	60.7	18.2
–	0.595	45	–	O=C(O)CN1CN(Cc2ccc(C(F)(F)F)cc2)S(=O)(=O)c2cc(Cl)ccc21	–	–
–	0.029	–	–	NC(=O)[C@@H]1C[C@]2(NC(=O)NC2=O)c2cc(F)ccc2O1 [FIDARESTAT]	100	18.5
–	74.5	–	–	O=C(O)CN1CN(Cc2cccc([N+](=O)[O-])c2)c2ccccc2S1(=O)=O	–	–
–	0.111	–	–	O=C(O)CN1CN(Cc2cc(F)c(F)cc2F)S(=O)(=O)c2ccccc21	–	–
–	–	–	41.3	O=C(O)CN1CN(Cc2ccc(C(F)(F)F)cc2)c2ccccc2S1(=O)=O	–	–
50.6	0.032	–	–	O=C(O)CN1CN(Cc2cc(F)c(F)cc2F)S(=O)(=O)c2cc(Cl)ccc21	61.5	17.9
–	0.931	40	–	O=C(O)CN1CN(Cc2ccc(C(F)(F)F)cc2)S(=O)(=O)c2cc(F)ccc21	–	–
103	0.116	–	–	O=C(O)CN1CN(Cc2cccc([N+](=O)[O-])c2)S(=O)(=O)c2cc(Br)ccc21	–	–
–	14	–	–	O=C(O)CN1CN(Cc2cc(F)c(F)cc2F)c2ccccc2S1(=O)=O	–	–
82.5	0.094	–	–	O=C(O)CN1CN(Cc2cccc([N+](=O)[O-])c2)S(=O)(=O)c2cc(Cl)ccc21	45	19.7
69.4	0.071	–	–	O=C(O)CN1CN(Cc2ccc(Br)cc2F)S(=O)(=O)c2cc(Br)ccc21	42.4	18.4
110	0.674	–	–	O=C(O)CN1CN(Cc2ccc(C(F)(F)F)cc2)S(=O)(=O)c2cc(Br)ccc21	–	–
55.8	0.219	–	–	O=C(O)CN1CN(Cc2cccc([N+](=O)[O-])c2)S(=O)(=O)c2ccccc21	–	–
54.1	0.052	–	–	O=C(O)CN1CN(Cc2cc(F)c(F)cc2F)S(=O)(=O)c2cc(Br)ccc21	51.2	20.1
70.3	0.125	–	–	O=C(O)CN1CN(Cc2ccc(Br)cc2F)S(=O)(=O)c2ccccc21	–	–
–	101	–	–	O=C(O)CN1CN(Cc2ccccc2)S(=O)(=O)c2ccccc21	–	–
–	0.975	42	–	O=C(O)CN1CN(Cc2ccc(C(F)(F)F)cc2)S(=O)(=O)c2ccccc21	–	–
61.9	0.108	–	–	O=C(O)CN1CN(Cc2cccc([N+](=O)[O-])c2)S(=O)(=O)c2cc(F)ccc21	43.6	19.8
122	0.09	–	–	O=C(O)CN1CN(Cc2ccc(Br)cc2F)S(=O)(=O)c2cc(F)ccc21	47.3	17.9
80.9	0.066	–	–	O=C(O)CN1CN(Cc2cc(F)c(F)cc2F)S(=O)(=O)c2cc(F)ccc21	68.2	18.4
–	58.4	–	–	O=C(O)CN1CN(Cc2ccc(Br)cc2F)c2ccccc2S1(=O)=O	–	–
